# PubChem BioAssay
# Activity calls are given as the source filed them.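 Rule for the calls, unless noted: active = GFP response above 150% of the DMSO level; inconclusive = fewer than 70 events counted for a yeast strain; inactive = the rest.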
# Key:
# [1] = hit retest on RPL19A-GFP reporter strain – cell-based, S. cerevisiae, flow cytometry, cherry picks, mother/daughter gates, confirmation (AID 2270;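 active = GFP response below 50% of the DMSO control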); settings: 3 h, at 10 µM, stronger effect = lower value, 100 = same GFP as DMSO wells
# [2] = yeast TOR pathway reporter LAP4-GFP change – cell-based, cherry picks, flow cytometry, mother/daughter gates, confirmation (AID 2271;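 active = GFP response above 150% of the DMSO control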;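 note: ratio of sample to DMSO plate mean so 100% equals DMSO level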); settings: S. cerevisiae LAP4-GFP strain, 3 h, at 10 µM, stronger effect = higher value, 100 means same as DMSO control
# Method in brief: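 material = Alexa 633-stained baker's yeast GFP-fusion strain | amount = 0.2 OD600 cells | schedule = 30 °C, 3 h compound incubation, rotating | signal = GFP by flow cytometry | measure = per-gate (all, mother, daughter) GFP response vs DMSO | controls = positive rapamycin (400 ng/mL), negative DMSO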
# [3] = TOR pathway reporter MEP2-GFP, retest of hits – S. cerevisiae, flow cytometry GFP, cherry picks, confirmation (AID 2272;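 active = GFP response above 150% of the DMSO control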;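 note: ratio of well signal to plate DMSO mean so 100% equals DMSO level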); settings: S. cerevisiae MEP2-GFP strain, 3 h, at 10 µM, stronger effect = higher value
# [4] = yeast AGP1-GFP fluorescence change, single-dose – cell-based, flow cytometry, S. cerevisiae, cherry picks, confirmation (AID 2273);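 note: median GFP channel fluorescence over the whole cell population gate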; settings: S. cerevisiae AGP1-GFP strain, 3 h, at 10 µM
# [5] = TOR pathway CIT2 reporter hit retest – S. cerevisiae, GFP fusion, cherry picks, mother/daughter gates, confirmation (AID 2274); settings: S. cerevisiae CIT2-GFP strain, flow cytometry, 3 h, at 10 µM, stronger effect = higher value
# [6] = measured here: daughter cell gate
# [7] = measured here: mother cell gate
# [8] = measured here: daughter cell gate response
# [9] = measured here: mother cell gate response
SMILES,GFP response vs DMSO [1],"GFP response vs DMSO [1, 6]","GFP response vs DMSO [1, 7]",GFP response relative to DMSO [2],"GFP response relative to DMSO [2, 8]","GFP response relative to DMSO [2, 9]",GFP response vs DMSO [3],"GFP response, % of DMSO [4]","GFP response, % of DMSO [5]","GFP response, % of DMSO [5, 6]","GFP response, % of DMSO [5, 7]"
CS(=O)(=O)N1N=C(c2ccco2)CC1c1ccc(Cl)cc1 (stereo unspecified),101% (inactive),102%,101%,96.5% (inactive),97.9%,94.6%,104% (inactive),101% (inactive),101% (inactive),100%,100%
COc1ccccc1N=Cc1nc(-c2ccccc2)oc1OC(C)=O,98.2% (inactive),96.9%,98.3%,103% (inactive),101%,106%,101% (inactive),70.7% (inactive),90.1% (inactive),88.4%,90.7%
COc1ccccc1-c1nnc(NC(=O)c2ccc(S(=O)(=O)N(C)C)cc2)o1,99.2% (inactive),98.6%,98.7%,111% (inactive),112%,109%,119% (inactive),93.3% (inactive),105% (inactive),106%,106%
C/C(=N\NC(=O)c1ccc(Cl)c(Cl)c1)c1cccc(NC(=O)C(C)C)c1,99.9% (inactive),99.8%,101%,94.2% (inactive),93.6%,94.6%,99.5% (inactive),96% (inactive),99.3% (inactive),100%,96.8%
COC(=O)Cn1cc(/C=C/c2cc[n+](C)cc2)c2ccccc21,99.3% (inactive),99.3%,98.2%,97.7% (inactive),99%,98.4%,112% (inactive),104% (inactive),104% (inactive),105%,104%
Cc1ccc(/C=C/C(=O)NC2CCCCCCC2)o1,98.8% (inactive),99.4%,98.2%,125% (inactive),120%,130%,102% (inactive),90.8% (inactive),101% (inactive),105%,97.3%
Cc1cc(O)c(C(=O)/C=C/c2ccccc2O)c(=O)o1,101% (inactive),98.9%,101%,119% (inactive),109%,125%,105% (inactive),90.2% (inactive),89.8% (inactive),91.7%,86.7%
CCSC1=NCCN1S(=O)(=O)c1ccc(F)cc1,98.8% (inactive),97.6%,99%,105% (inactive),101%,106%,103% (inactive),101% (inactive),93.4% (inactive),93.7%,92.8%
CC1CN(c2nc3ccccn3c(=O)c2/C=C(\C#N)C(N)=O)CC(C)O1 (stereo unspecified),97.8% (inactive),97.3%,95.8%,96.5% (inactive),99%,95.4%,106% (inactive),99.5% (inactive),101% (inactive),99.3%,103%
CCOc1ccc(Nc2nc(N(C)c3ccccc3)nc(N)c2[N+](=O)[O-])cc1,92.1% (inactive),94.7%,91.7%,96.5% (inactive),95%,95.6%,106% (inactive),113% (inactive),104% (inactive),104%,106%
Cc1n[nH]c(C)c1N1C(=O)c2cccc3cc(Br)cc(c23)C1=O,95.2% (inactive),95.9%,97%,99.5% (inactive),99.1%,99.4%,99% (inactive),105% (inactive),102% (inactive),101%,99.3%
